We go through 16 compounds from ChEMBL document CHEMBL2311346, “An unprecedented reversible mode of action of β-lactams for the inhibition of human fatty acid amide hydrolase (hFAAH)” (Eur J Med Chem, 2013).

For one experiment, the target named is T1, Monoglyceride lipase (Homo sapiens, UniProt Q99685).
T1 sequence (Q99685 whole entry): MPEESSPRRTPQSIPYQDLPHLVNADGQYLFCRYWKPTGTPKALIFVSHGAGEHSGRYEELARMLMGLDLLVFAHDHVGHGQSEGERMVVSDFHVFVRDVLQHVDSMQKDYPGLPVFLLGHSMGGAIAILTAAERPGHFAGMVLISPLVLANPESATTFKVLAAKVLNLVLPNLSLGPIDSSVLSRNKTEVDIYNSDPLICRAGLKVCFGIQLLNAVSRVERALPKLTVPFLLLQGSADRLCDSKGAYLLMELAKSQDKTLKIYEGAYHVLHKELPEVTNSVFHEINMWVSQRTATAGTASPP
Nature of the experiment: Inhibition of human recombinant MAGL using [3H]-2-OG as substrate incubated for 30 mins at room temperature followed by incubation at 37 degC for 10 mins by liquid scintillation assay. Summed up: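 Purified human recombinant MAGL in 10 mM Tris–HCl, 1 mM EDTA, 0.1% BSA, pH 8.0, with compound in DMSO (DMSO controls) and [3H]-2-OG (2 µM final). Preincubated 20 °C for 30 min, then 37 °C for 10 min. Ice-cold chloroform/methanol stop; lower chloroform phase counted by liquid scintillation; buffer-only blank subtracted.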

The target of experiment [1] is T2, Fatty-acid amide hydrolase 1 (Homo sapiens, UniProt O00519).
T2 sequence (O00519 whole entry): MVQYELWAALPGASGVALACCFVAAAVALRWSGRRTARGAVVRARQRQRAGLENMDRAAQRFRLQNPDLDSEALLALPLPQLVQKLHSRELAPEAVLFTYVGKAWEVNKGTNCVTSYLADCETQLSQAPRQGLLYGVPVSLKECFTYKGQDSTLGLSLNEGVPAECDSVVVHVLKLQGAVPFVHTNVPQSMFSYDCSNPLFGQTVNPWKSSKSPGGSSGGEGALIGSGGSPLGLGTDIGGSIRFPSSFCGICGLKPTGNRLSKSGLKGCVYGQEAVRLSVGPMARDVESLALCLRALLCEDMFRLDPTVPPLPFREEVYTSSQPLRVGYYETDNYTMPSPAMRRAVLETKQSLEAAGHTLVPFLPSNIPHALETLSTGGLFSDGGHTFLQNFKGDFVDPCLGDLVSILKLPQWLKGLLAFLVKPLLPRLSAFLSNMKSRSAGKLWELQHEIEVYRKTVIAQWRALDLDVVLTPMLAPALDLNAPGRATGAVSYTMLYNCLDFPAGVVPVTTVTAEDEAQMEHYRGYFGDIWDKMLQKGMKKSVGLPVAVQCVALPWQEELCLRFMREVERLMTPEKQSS
Nature of the experiment: Inhibition of human recombinant FAAH-mediated [3H]AEA hydrolysis after 10 mins by liquid scintillation assay. Summed up:
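Human recombinant FAAH in 10 mM Tris–HCl, 1 mM EDTA, 0.1% BSA, pH 7.4, with compound in DMSO (DMSO controls) and [3H]-AEA (2 µM final), 37 °C for 10 min. Ice-cold chloroform/methanol stop, centrifugation, [3H]-ethanolamine in upper methanol/buffer phase counted by scintillation. Buffer-only blank subtracted; IC50 from three independent experiments.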

Experiment [2] has as its target T3, Fatty-acid amide hydrolase 1 (Homo sapiens) (UniProt O00519).
T3 sequence (whole entry): T2 sequence (O00519 whole entry)
In words: Competitive reversible inhibition of human recombinant FAAH using [3H]AEA as substrate incubated up to 90 mins by compound dilution method. Summed up:
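Wash-out: human recombinant FAAH (27.5 µg) preincubated 1 h at room temperature with inhibitor or DMSO in 15 µL, at concentrations inhibiting before but not after dilution; diluted 100-fold in assay buffer. Aliquots taken at 0, 30 and 90 min post-dilution, given [3H]-AEA (2 µM final), 37 °C for 30 min; stopped with chloroform/methanol; aqueous phase counted; buffer blank subtracted.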

The target of experiment [3] is T4, Monoglyceride lipase (Homo sapiens) (UniProt Q99685).
T4 sequence (whole entry): T1 sequence (Q99685 whole entry)
In words: Inhibition of human recombinant MAGL using [3H]-2-OG as substrate at 1 mM incubated for 30 mins at room temperature followed by incubation at 37 degC for 10 mins by liquid scintillation assay.

For the next experiment, the species on record is Homo sapiens. Nature of the experiment: Selectivity ratio of IC50 for human recombinant MAGL to IC50 for human recombinant FAAH.
Experiment [4] addresses T3, Fatty-acid amide hydrolase 1 (Homo sapiens). Nature of the experiment: Irreversible inhibition of human recombinant FAAH using [3H]AEA as substrate incubated up to 90 mins by compound dilution method.

Molecules are shown by their SMILES. pIC50: −log10 of the molar value. Calls of active or inactive are those of the source. The rule behind the calls is not given here.

In general, pIC50 refers to the negative decadic logarithm of the IC50, by convention in mol/L. With `C=CCCC(=O)N1C[C@@H]([C@@H](C)OC(=O)CCCc2ccccc2)C1=O`, the negative logarithm of the IC50 (pIC50) at Monoglyceride lipase was 5.39.
As for `C=CCNC(=S)N1C[C@@H]([C@@H](C)OC(=O)COCc2ccccc2)C1=O`, the figures for the pIC50 (on Monoglyceride lipase; in experiment [1]) were 3.91 and 5.98, respectively.
For `O=C(CCCCCCc1ccccc1)c1nc2ncccc2o1`, the inhibition result in experiment [2] is “Active”.
On to `C=CCOC(=O)N1C[C@@H]([C@@H](C)OC(=O)COCc2ccccc2)C1=O`, for which, in experiment [1], the pIC50 was 7.52.
For `C=CCCC(=O)N1C[C@@H]([C@@H](C)OC(=O)NCCc2ccccc2)C1=O`, in experiment [1], the negative-log IC50 (pIC50) was 7.48.
Regarding `C=CCNC(=S)N1C[C@@H]([C@@H](C)OC(=O)CCCc2ccccc2)C1=O`, the inhibition (INH) in experiment [3] was 60%. Also, in experiment [1], the pIC50 was 6.84.
Regarding `C=CCCC(=O)N1C[C@@H]([C@@H](C)OC(=O)COCc2ccccc2)C1=O`, in experiment [1], the pIC50 was 7.51.
Consider `C=CCNC(=O)N1C[C@@H]([C@@H](C)OC(=O)CCCc2ccccc2)C1=O`, for which the pIC50 was 4.01 at Monoglyceride lipase and 8.25 in experiment [1]. The Ratio IC50 in the experiment filed under Homo sapiens stood at 18000.
For the compound `C=CCNC(=O)N1C[C@@H]([C@@H](C)OC(=O)COCc2ccccc2)C1=O`, the pIC50 is 4.25 at Monoglyceride lipase and 7.15 in experiment [1].
As to `C=CCOC(=O)N1C[C@@H]([C@@H](C)OC(=O)NCCc2ccccc2)C1=O`, the pIC50 in experiment [1] is 7.92.
Turning to `NC(=O)c1cccc(-c2cccc(OC(=O)NC3CCCCC3)c2)c1`, the inhibition result in experiment [4] was “Active”.
`C=CCOC(=O)N1C[C@@H]([C@@H](C)OC(=O)CCCc2ccccc2)C1=O`: the pIC50 on Monoglyceride lipase was 4.99; in experiment [1], 8.44. Further, in the experiment listed under Homo sapiens, the Ratio IC50 is 2800. The inhibition result in experiment [2] was “Active”.
As to `C=CCNC(=S)N1C[C@@H]([C@@H](C)OC(=O)NCCc2ccccc2)C1=O`, the inhibition (INH) in experiment [3] is 25%. Further, the pIC50 in experiment [1] is 6.02.
`C=CCNC(=O)N1C[C@@H]([C@@H](C)OC(=O)NCCc2ccccc2)C1=O`: the pIC50 in experiment [1] is 7.54.
On to `CCCSC(=O)N1C[C@@H]([C@@H](C)OC(=O)CCCc2ccccc2)C1=O`, for which the figures for the pIC50 (on Monoglyceride lipase; in experiment [1]) were 4.72 and 7.92, respectively. For the same compound, in experiment [2], the inhibition result was “Active”.
On to `C=CCCC(=O)N1C[C@@H]([C@@H](C)OC(=O)CCCc2ccncc2)C1=O`, for which the pIC50 in experiment [1] was 6.51.
